Laboratory results from the EternaBench riboswitch data.

Test system: MS2 coat protein
Test: apparent Kd, MS2 coat protein; higher = weaker binding; RNA-MaP array; FMN 200 µM where present
How it was run: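 Binding was read on Illumina sequencing-chip clusters where stalled E. coli RNA polymerase had transcribed each design. A titration of SNAP-549-labelled MS2 coat protein began at 0.7 or 1.5 nM and doubled to 3 µM, once without ligand and once with constant ligand, in 100 mM Tris-HCl pH 7.5, 80 mM KCl, 4 mM MgCl2, BSA, DTT, yeast tRNA and Tween-20. The apparent Kd is the median of filtered per-cluster binding-curve fits, based on green signal normalised to red-channel RNA signal and control-cluster median Fmax.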

[1] = designed as: OFF switch for flavin mononucleotide, no ligand
[2] = ligand present: flavin mononucleotide, designed as: OFF switch for flavin mononucleotide
[3] = designed as: ON switch for flavin mononucleotide, no ligand
[4] = ligand present: flavin mononucleotide, designed as: ON switch for flavin mononucleotide

Sequence	apparent Kd [1] [µM]	apparent Kd [2] [µM]	apparent Kd [3] [µM]	apparent Kd [4] [µM]
UGGUUGUCAGGAUAUACGUUUUUUAACUUUUGUUUUAUAUUGUAGAAGGGACAUGAGGAUCACCCAUGUUACGU	0.0252	0.0271	–	–
GUCAGCACGUGAGGAUAUACAACACUGCUUCGGCAGUGUAUUAAGAUCACAUGAGGAUCACCCAUGUAGAAGGCACGAGCUGAU	0.0136	0.268	–	–
ACCGUAUGAACAUGAGGAUCACCCAUGUAACCGAUAACGAAUGAGGAUAUCGAUAGCAAAGCUAUCGAGAAGGCAUGGGACGGU	–	–	0.224	0.0439
AAUUAAUUAAUACAUGAGGAUCACCCAUGUAAUUAUUAGAUCUAGGAUAUCAGCUCGAUUAGAGCUGAGAAGGAGAUCACAUGU	–	–	0.0185	0.0148
AUCAGCUCGUCAGGAUAUACGUCACUGCGUCAGCAGUGUGGUAAGUUCACAUGAGGAUCACCCAUGUAGAAGGGACGAGCUGAU	0.00498	0.00714	–	–
AAAAAGGGAGGAUAUACAUGAGGAUCACCCAUGUAGCAGACGAAAAAGAGUCUGUAAUGUAGAAGGCCCAAAAA	0.0171	0.0527	–	–
CUUCUGUCAGGAUAUGCGAAUCGGCACUGGGUCAGUGGCGAGCAGAAGGGACAUGAGGAUCACCCAUGUAAAGU	0.0328	0.131	–	–
ACUAGAUGAGGAUAUGCAUGUUUUCGUGUUCUUCUAGAUUAACAUGAGGAUCACCCAUGUAGAAGGCGUCAAUU	0.0415	0.132	–	–
GUAGCAUUCCGAGGAUAUUCAGGGCGUGGAUAUACAUGAGGAUCACCCAUGUGGCGGAAGCCUAGGGAGAAGGCGGGCUGCUUC	–	–	0.0278	0.0186
UUGUUGUAUGUAGGAUAUGCGUAUUAUUAUUAUGCAGAAGGACAUGAGGAUCACCCAUGUAUAUUAUUAUUAUAUAUUAUAUAU	0.0269	0.0561	–	–
ACUUUAUUUGAGAAGGUGAAGUGGAAACAUGAGGAUCACCCAUGUAUUAGGAAGCCUAAUUUUAUCAAGGAUAUCAAAUAAAGA	–	–	0.00793	0.00804
GUGGUCAGACAUGAGGAUCACCCAUGUGGAAUAAAUAAGGAAAAGGAUAUCGAAUAUAGGAUAUACGAGAAGGUUUGGUUGGUG	–	–	0.0965	0.0988
GUAAAGUGAGGAUAUGGUAAUUUAAUUAUUAAUUAAUUAAUCCAGAAGGCACAUGAGGAUCACCCAUGUAAAUG	0.0319	0.063	–	–
AUCAGCUCGUCAGGAUAUACGUCAAUGCGUCAGCAGUGUGGUAAGAUCACAUGAGGAUCACCCAUGUAGAAGGGACGAGCUGAU	0.125	0.572	–	–
UUUUAGUGAGGAUAUGUGGCUUCGAUCGUGAGAUCGAGGCUACAGAAGGCACAUGAGGAUCACCCAUGUUCCUC	0.0383	0.597	–	–
AGGCGGGUAGGAUAUAUUUUCGUCAACAUGAGGAUCACCCAUGUGUCCUGAAGUGAUAUCAUAGAAGGGCCCAGCU	0.0254	0.0338	–	–
CACAGGGAUUCAGGAUAUAUUAGCCGAGGCCGCGUAGAAGGGAAAUCCUGACAUGAGGAUCACCCAUGUCGACCCGCCUUCCAU	–	–	0.0486	0.0485
AGUGUGUGGCAGGAUAUUCCGGUCGUUGGUCGGGAAGAAGGGUCUACAUGAGGAUCACCCAUGUGACCGGUUGA	0.0256	0.0256	–	–
AGAAUGGGCGAGAAGGGAGUACAUGAGGAUCACCCAUGUGGUUCAUGGUGCUCAGGAUAUCGAUAGACCAAGGAGCGUCUUUGG	0.0201	0.14	–	–
GCAUGCAAGUAGAAGGACGGAUAUUUUGAUACCGUAGGAUAUGCAGAAUCAUAUCCACAUGAUAACAUGAGGAUCACCCAUGUA	0.015	0.0137	–	–
AAUAUGAGCUGGUCUAAACUCAAAACAUGAGGAUCACCCAUGUAGGAUAUCAGCACGAUAAGUGCUGAGAAGGACAUCCAGCUC	0.0167	0.0205	–	–
UGGAUGGUAUGAGGAUAUGCGCGCGAAACGCGCGCAGAAGGCAUGUCAAUAGACAUGAGGAUCACCCAUGUAUUAUCCAUCCAC	–	–	0.192	0.013
UCGUGAAGGACAGGAUAUGGACAUGAGGAUCACCCAUGUACAUGGGAAUGUAUACUGAAUUUGUACUAGAAGGGUUACAUAAAU	0.0299	0.0206	–	–
GGCCUGUAAGGAUAUUAGUAGUAGUCAGAAAAGACUAUUACUGAGAAGGUACAUGAGGAUCACCCAUGUUGGCC	0.0174	0.0201	–	–

Sequence	apparent Kd [1] [µM]	apparent Kd [2] [µM]	apparent Kd [3] [µM]	apparent Kd [4] [µM]
GUUAGUUAAGGAUAUACUGGGAGCUGCGGCGUCUCGCCGCAACAUGAGGAUCACCCAUGUAGAAGGUGACCAUU	0.32	0.229	–	–
GGGUACAUCGGAGGAUAUCAUGUAAAGACAUGAGGAUCACCCAUGUCGAUGGAGACAUCGGAGAUUGAGAAGGCCGAUGUACCG	–	–	0.0264	0.00619
AUUUAAAUGUCAGGAUAUGGUAGAUUAUUCUUAUCAGAAGGGAUAAUUAUACUCAAGUACAUGAGGAUCACCCAUGUUAAAUCA	–	–	0.0103	0.0103
AAUAACAGAGGAUAUACUGUUUUAUGUAUUUAUUAUUUUAAACAUGAGGAUCACCCAUGUAGAAGGCUGAUUAA	0.0302	0.027	–	–
AGGUAAACCACAGGAUAUGGCUAGCAUAGCUAGCCAGAAGGGUGGUCGAAACCAUGUAAAUACAUGAGGAUCACCCAUGUAUCC	–	–	0.566	0.0753
AGUACCAUGUAGAAGGGAUAUCUGAUUCAGAUAUCAGGAUAUACAUGAGGAUCACCCAUGUAAAUGUACUGCACGAAAGUGCAA	0.018	0.0379	–	–
GGGUACAUGGGAGGAUAUCCUCAAGAGACAUGAGGAUCACCCAUGUAUUAUAUGCCUCAUGGCAUGGAGAAGGCCCAUGUACCG	–	–	0.188	0.16
AUACAUGAGGAUCACCCAUGUCGCAGGUUAAGGCCCAAAUCGAGAAGGGAUUCGGUCAAGCCUAAUCAGGAUAUCGGUGGAGCC	–	–	0.0843	0.0696
CCAUUUCAGUAAGGAUAUAUAAACAUGACGAUACAUGAGGAUCACCCAUGUGUAGAAGGUACUAAUACAUAUAAUACAAUGCUC	0.0192	0.0157	–	–
CUAUUGCGAGGAUAUGAUUUAAAUAACAUGAGGAUCACCCAUGUUUUUACGUUGUUAUGUUCAGAAGGCGUAUUGU	0.0401	0.0263	–	–
CAGCGCUGUCGAGAGGAUAUGCGGUGAUGGACAUGAGGAUCACCCAUGUUAGCGAUGGCAUUACGGUAGAAGGCUCUACAGCUGC	–	–	0.0403	0.0164
GAGGAAAGGUAGCCCGACGUACCAGCAGAAGGGUGAUCAGACAUGAGGAUCACCCAUGUAGGAACACAGGAUAUGCAUGCACUU	–	–	0.08	0.0278
AAAAAGUCAGGAUAUGUGAAAAAAAAAAAAAAAAAAAAAAAACAGAAGGGACAUGAGGAUCACCCAUGUAAAAA	0.0541	0.0623	–	–
UCCAGGCGAGGAUAUACAAAGAUUUUUUCGUUUUGUCUCGAACAUGAGGAUCACCCAUGUAGAAGGUGCUGCUG	0.0575	0.0529	–	–
AUUAAACAUGAGGAUCACCCAUGUCAACAAAGUCGAGGAUAUGGGCAUAUUAUCUUAUAACCAGAAGGCGAAUAAU	–	–	0.222	0.037
AAUAAUGAUAAGGAUAUCACUAGCCUCGGCUAGUGAGAAGGUAUCACAUGAGGAUCACCCAUGUGUUCCAAUAA	0.0161	0.0403	–	–
AGAAACUACGAGAAGGACAUGUGAACCUUCAACUACAUGAGGAUCACCCAUGUAGGAUAUCGUAGUUUCAGGAUCGUGAGAUCA	0.00593	0.00644	–	–
GGUGCCAUGUAGAAGGCAGAUCUGAUUCAGAUCUGAGGAUAUACAUGAGGAUCACCCAUGUAAAGCCACCGCACGAGAGUGCAA	0.0702	0.19	–	–
GAAAAGGUAGGAUAUACGAAAACAAAGGGUAGAAACAAAACACAUGAGGAUCACCCAUGUAGAAGGACCAAAAG	0.0364	0.233	–	–
AACUCAGCAGGAUAUACAUACAAAUCCAUCAUGCCGUUUGAACAUGAGGAUCACCCAUGUAGAAGGGCUCACAC	0.0287	0.0515	–	–
CGAAACUACGAGAAGGACAUGUGGUCCUUCAGUUACAUGAGGAUCACCCAUGUAGGAUAUCGUAGUUUCAGGAUCGUGAGAUCG	0.045	0.0194	–	–
GCCAUCACAUGAGGAUAUGCUCGGGUUUCCCGAGCAGAAGGCAUGUCAUAAGACAUGAGGAUCACCCAUGUAGUUAAGAUGGCA	–	–	0.399	0.0145
AGUCGGAGCAGAGGAUAUAUACAUGAGGAUCACCCAUGUAAAUGAAUAAGCUGGAAACAGCAUGUAUAGAAGGCUGCUCCGACA	0.0456	0.125	–	–
GCCAUCACGUGAGGAUAUGCUCCCGUUUCGGGAGCAGAAGGCAUGUCAUCAGACAUGAGGAUCACCCAUGUAGUUAAGAUGGCA	–	–	0.0437	0.0131
